Test results as given in ChEMBL document CHEMBL4190353, “Synthesis, structure-activity relationships and preliminary mechanism of action of novel water-soluble 4-quinolone-3-carboxamides as antiproliferative agents” (Eur J Med Chem, 2017).
Activity calls are given as the source filed them. The rule behind the calls is not given here.

Experiments:
[1] = test system: HEp-2; test: Cytotoxicity against human Hep2 cells assessed as reduction in cell viability incubated for 24 hrs by MTT assay; assay type: functional, cell-based; conditions: HEp-2, 24 h
Outline: (§1)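 Cells were kept in McCoy's 5A with 10% fetal bovine serum, streptomycin and 100 units·mL⁻¹ penicillin at 37 °C under 5% CO₂/95% air. Viability was read by MTT optical density. IC50 is the concentration that lowers optical density by 50% relative to untreated cells. Values are means with SD of at least three independent determinations.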

[2] = test system: BGC-823; test: Cytotoxicity against human BGC823 cells assessed as reduction in cell viability incubated for 24 hrs by MTT assay; assay type: functional, cell-based; conditions: BGC-823, 24 h; outline: as §1
[3] = test system: HeLa; test: Cytotoxicity against human HeLa cells assessed as reduction in cell viability incubated for 24 hrs by MTT assay; assay type: functional, cell-based; outline: as §1
[4] = test system: HCT-8; test: Cytotoxicity against human HCT8 cells assessed as reduction in cell viability incubated for 24 hrs by MTT assay; assay type: functional, cell-based; conditions: HCT-8, 24 h; outline: as §1
[5] = test system: HCT-116; test: Cytotoxicity against human HCT116 cells assessed as reduction in cell viability incubated for 24 hrs by MTT assay; assay type: functional, cell-based; conditions: HCT-116, 24 h; outline: as §1
[6] = test system: RKO; test: Cytotoxicity against human RKO cells assessed as reduction in cell viability incubated for 24 hrs by MTT assay; assay type: functional, cell-based; outline: as §1
[7] = test system: HCT-116; test: Induction of apoptosis in human HCT116 cells assessed as viable cells level at 2 uM incubated for 24 hrs by Annexin V-FITC/PI staining based cytometry (reference value: 96.6%); assay type: functional
[8] = test system: HCT-116; test: Induction of apoptosis in human HCT116 cells assessed as early apoptotic cells level at 2 uM incubated for 24 hrs by Annexin V-FITC/PI staining based cytometry (reference value: 1.3%); assay type: functional
[9] = test system: HCT-116; test: Induction of apoptosis in human HCT116 cells assessed as late apoptotic cells level at 2 uM incubated for 24 hrs by Annexin V-FITC/PI staining based cytometry (reference value: 0.5%); assay type: functional
[10] = test system: HCT-116; test: Induction of apoptosis in human HCT116 cells assessed as necrotic cells level at 2 uM incubated for 24 hrs by Annexin V-FITC/PI staining based cytometry (reference value: 1.6%); assay type: functional
[11] = test system: HCT-116; test: Induction of apoptosis in human HCT116 cells assessed as increase in cleaved PARP level at 4 uM incubated for 24 hrs by Western blot method; assay type: functional, cell-based
Outline: (§2)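 Lysates were made in SDS buffer (2% SDS, 50 mM Tris-HCl pH 6.8) and quantified by BCA. Equal protein was run on 10% SDS-PAGE and transferred to PVDF. Membranes were blocked in 5% milk, probed overnight at 4 °C for cleaved PARP (1:1000) with GAPDH (1:5000), and detected with HRP secondary antibody and ECL.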

[12] = test system: HCT-116; test: Induction of apoptosis in human HCT116 cells assessed as late apoptotic cells level pre-incubated with 20 uM pan-caspase inhibitor Z-VAD-FMK for 5 hrs followed by compound addition and further incubated for 48 hrs by Annexin V-FITC/PI staining based cytometry (reference value: 0.0%); assay type: functional; parameters: scale not given: the % may be the effect or the level left
[13] = test system: HCT-116; test: Induction of apoptosis in Bax-/- human HCT116 cells assessed as increase in cleaved PARP level incubated for 48 hrs by Western blot method; assay type: functional, cell-based; outline: as §2
[14] = test system: HCT-116; test: Induction of apoptosis in Bax-/- human HCT116 cells assessed as increase in cleaved PARP level pre-incubated with 20 uM pan-caspase inhibitor Z-VAD-FMK for 5 hrs followed by compound addition and further incubated for 48 hrs by Western blot method; assay type: functional, cell-based
Outline: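 Cells were pretreated for 5 h with DMSO or 20 µM Z-VAD-FMK before compound exposure. Lysates were made in SDS buffer and quantified by BCA. Proteins were run on 10% SDS-PAGE, transferred to PVDF, and probed with cleaved PARP (1:1000) and GAPDH (1:5000) loading control, with ECL detection.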

[15] = test system: HCT-116; test: Induction of apoptosis in Bax-/- human HCT116 cells assessed as late apoptotic cells level incubated for 48 hrs by Annexin V-FITC/PI staining based cytometry (reference value: 0.1%); assay type: functional
Outline: (§3)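 Cells were plated at 5×10^5 per well and treated once 80% confluent. After trypsinisation and two washes in ice-cold PBS (pH 7.4), cells were stained with Annexin V-FITC and PI for 15 min at room temperature in the dark. Analysis was by flow cytometry. The legend gives vehicle or 4 µM for the p53-/- and Bax-/- lines.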

[16] = test system: HCT-116; test: Induction of apoptosis in Bax-/- human HCT116 cells assessed as viable cells level pre-incubated with 20 uM pan-caspase inhibitor Z-VAD-FMK for 5 hrs followed by compound addition and further incubated for 48 hrs by Annexin V-FITC/PI staining based cytometry (reference value: 92.9%); assay type: functional
[17] = test system: HCT-116; test: Induction of apoptosis in Bax-/- human HCT116 cells assessed as necrotic cells level pre-incubated with 20 uM pan-caspase inhibitor Z-VAD-FMK for 5 hrs followed by compound addition and further incubated for 48 hrs by Annexin V-FITC/PI staining based cytometry (reference value: 0.2%); assay type: functional; parameters: scale not given: the % may be the effect or the level left
[18] = test system: HCT-116; test: Induction of apoptosis in p53-/- human HCT116 cells assessed as increase in cleaved PARP level at 4 to 16 uM by Western blot method; assay type: functional, cell-based; outline: as §2
[19] = test system: HCT-116; test: Induction of apoptosis in p53-/- human HCT116 cells assessed as necrotic cells level at 4 uM incubated for 48 hrs by Annexin V-FITC/PI staining based cytometry (reference value: 0.8%); assay type: functional
Outline: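 HCT116 p53-/- cells (Vogelstein line) in McCoy's 5A with 10% FBS, 37 °C, 5% CO2. Seeded at 5×10^5 in 6-well plates, treated with vehicle or 4 μM at 80% confluence. After treatment, trypsinised, washed twice in ice-cold PBS pH 7.4, and stained in binding buffer with Annexin V-FITC and PI for 15 min at room temperature in the dark. Read by flow cytometry.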

[20] = test system: HCT-116; test: Induction of apoptosis in Bax-/- human HCT116 cells assessed as viable cells level at 4 uM incubated for 48 hrs by Annexin V-FITC/PI staining based cytometry (reference value: 95.2%); assay type: functional; outline: as §3
[21] = test system: HCT-116; test: Induction of apoptosis in Bax-/- human HCT116 cells assessed as late apoptotic cells level at 4 uM incubated for 48 hrs by Annexin V-FITC/PI staining based cytometry (reference value: 0.2%); assay type: functional; outline: as §3
[22] = test system: HCT-116; test: Induction of apoptosis in Bax-/- human HCT116 cells assessed as necrotic cells level at 4 uM incubated for 48 hrs by Annexin V-FITC/PI staining based cytometry (reference value: 0.3%); assay type: functional; outline: as §3
[23] = test system: HCT-116; test: Inhibition of colony formation of p53-/- human HCT116 cells at 4 to 16 uM incubated for 24 hrs by crystal violet staining based photography; assay type: functional, cell-based
Outline: (§4)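 Cells (HCT116, RKO, HCT116 p53-/-, HCT116 Bax-/-) seeded at 300 per well in 12-well plates for 48 h, then treated 24 h. Drug medium replaced with fresh medium; about 10 days later colonies stained 15 min with crystal violet, photographed and counted. Run in triplicate.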

[24] = test system: HCT-116; test: Inhibition of colony formation of human HCT116 cells incubated for 24 hrs and measured after 10 days post dose in fresh medium by crystal violet staining based photography; assay type: functional, cell-based; outline: as §4
[25] = test system: HCT-116; test: Induction of apoptosis in human HCT116 cells assessed as increase in cleaved PARP level at 4 to 8 uM incubated for 24 hrs by Western blot method; assay type: functional, cell-based; outline: as §2

Compound CCN(CC)CCCNC(=O)c1cn(CCCc2ccccc2)c2cc(Cl)ccc2c1=O.Cl has an IC50 [1] of 3.53 µM, an IC50 [2] of 4.92 µM and an IC50 [3] of 3.52 µM. The IC50 [4] was 6.82 µM, the IC50 [5] was 5.79 µM and the IC50 [6] was 4.87 µM. The Activity [7] was 79.3%, the Activity [8] was 18.2% and the Activity [9] was 1.5%. For the same compound, the Activity [10] was 1%, the Activity [11] was “Active” and the Activity [12] was 2%. For the same compound, the Activity [13] was “Active”, the Activity [14] was “inactive” and the Activity [15] was 1.7%. For the same compound, the Activity [16] was 87.7%, the Activity [17] was 1.2% and the Activity [18] was “Active”. It also gave an Activity [19] of 1.8%, an Activity [20] of 71.5% and an Activity [21] of 0.8%. For the same compound, the Activity [22] was 2.1%, the inhibition [23] was “Active” and the inhibition [24] was “Dose-dependent effect”. The Activity [25] was “Active”.
